For this test, the target named is T1, GFP-myo1e-tail (His6-GFP-myo1e-tail) (Homo sapiens, UniProt Q12965).
T1 sequence (Q12965 710-1108): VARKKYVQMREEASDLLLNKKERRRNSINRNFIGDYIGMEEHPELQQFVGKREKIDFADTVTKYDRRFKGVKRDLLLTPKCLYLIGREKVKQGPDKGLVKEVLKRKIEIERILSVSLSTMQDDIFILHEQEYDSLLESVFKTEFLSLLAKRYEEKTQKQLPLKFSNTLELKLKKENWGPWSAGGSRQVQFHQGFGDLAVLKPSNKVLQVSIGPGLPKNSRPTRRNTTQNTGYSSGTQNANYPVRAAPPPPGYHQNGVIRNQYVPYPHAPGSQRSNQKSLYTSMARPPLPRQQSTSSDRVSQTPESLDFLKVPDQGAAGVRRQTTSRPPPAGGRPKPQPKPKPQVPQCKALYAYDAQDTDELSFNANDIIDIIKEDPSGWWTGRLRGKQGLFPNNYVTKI
Nature of the test: LUV sedimentation, GFP fluorescence of supernatant. The test is classed as binding. The procedure, abridged:
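His6-GFP-myo1e-tail co-expressed with calmodulin in Sf9 cells, purified on Ni-NTA then MonoS, and quantified by A488 (ε 55,000 M⁻¹cm⁻¹). 40 nM protein was mixed with sucrose-loaded 100-nm LUVs (e.g., DOPC with 2% phosphoinositide) in HNa100 (10 mM HEPES pH 7.0, 100 mM NaCl, 1 mM EGTA, 1 mM DTT) with 1 µM calmodulin and 0.25 mg/ml GST. Spun 150,000 × g, 30 min, 25°C; supernatant GFP fluorescence read. Hyperbolic fit gave K_eff versus total lipid.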

Consider `CCCCCCCC/C=C\CCCCCCCC(=O)OC[C@H](COP(=O)([O-])OCC[N+](C)(C)C)OC(=O)CCCCCCC/C=C\CCCCCCCC` [100% DOPC, 1,2-dioleoyl-sn-glycero-3-phosphocholine], for which the Kd is greater than 400 µM.
`CCCCCCCC/C=C\CCCCCCCC(=O)OC[C@H](COP(=O)(O)OC[C@H](N)C(=O)O)OC(=O)CCCCCCC/C=C\CCCCCCCC` [80% DOPS, 1,2-dioleoyl-sn-glycero-3-phospho-L-serine] had a dissociation constant Kd of 0.51 ± 0.1 µM.
As for `CCCCCCCC/C=C\CCCCCCCC(=O)OC[C@H](COP(=O)(O)O[C@H]1[C@H](O)[C@@H](OP(=O)(O)O)[C@H](OP(=O)(O)O)[C@@H](OP(=O)(O)O)[C@H]1O)OC(=O)CCCCCCC/C=C\CCCCCCCC` [2% 18:1 PtdIns(3,4,5)P3, 1,2-dioleoyl-sn-glycerol-3-phospho-(1’-myo-inositol-3’,4’,5’-trisphosphate)], binding was put at a Kd of 3.2 ± 0.4 µM.
To `CCCCCCCC/C=C\CCCCCCCC(=O)OC[C@H](COP(=O)(O)O[C@@H]1[C@H](O)[C@H](OP(=O)(O)O)[C@@H](O)[C@H](OP(=O)(O)O)[C@H]1O)OC(=O)CCCCCCC/C=C\CCCCCCCC` [2% 18:1 PtdIns(3,5)P2, 1,2-dioleoyl-sn-glycerol-3-phospho-(1’-myo-inositol-3’,5’-bisphosphate)] belongs 13 ± 2.1 µM.

These data come from publication PMC2976041 (Biochemistry, 2010).
